Source: PubChem BioAssay (The Scripps Research Institute Molecular Screening Center)
Sampled rows, rich in hits. Any-hit rate of the full collection: about 1.8%.
CHRM4 agonist: agonists of human muscarinic M4 receptor (CHRM4). activation, % at 3 µM. hit rate 0.14% among 360,000. CHO-K1 hM4/Gqi5, Fluo-8 calcium fluorescence; vehicle 0%, full acetylcholine response 100%. AID 624127;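 active means activation above the run mean over all test wells plus 3 SD, cut at about 32% in these data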;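 further: peak over basal fluorescence ratio per well then scaled between controls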
Target sequence (P08173 whole entry, looked up): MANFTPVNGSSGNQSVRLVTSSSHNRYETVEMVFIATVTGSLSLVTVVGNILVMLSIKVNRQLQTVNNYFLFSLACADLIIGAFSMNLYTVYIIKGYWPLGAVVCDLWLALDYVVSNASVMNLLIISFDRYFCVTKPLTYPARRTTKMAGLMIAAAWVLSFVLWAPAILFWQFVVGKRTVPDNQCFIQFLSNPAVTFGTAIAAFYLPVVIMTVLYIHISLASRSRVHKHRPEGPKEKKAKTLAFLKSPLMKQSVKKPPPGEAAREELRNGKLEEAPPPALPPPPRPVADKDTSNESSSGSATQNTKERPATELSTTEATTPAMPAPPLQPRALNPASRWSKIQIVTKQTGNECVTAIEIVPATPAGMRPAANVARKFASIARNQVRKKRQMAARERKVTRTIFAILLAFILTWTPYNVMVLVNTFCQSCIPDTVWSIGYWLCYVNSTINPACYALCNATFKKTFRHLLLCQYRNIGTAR
M4 PAM: positive allosteric modulators of human muscarinic M4 receptor | AID 624126 | P08173 | hit rate 0.4% among 360,000 | activation, % at 3 µM | CHO-K1 hM4/Gqi5, Fluo-8 calcium fluorescence, ACh EC20; 0% = ACh EC20, 100% = maximal ACh;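 active means activation above its plate's cutoff, the mean activation of sample wells plus 3 SD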
CHRM5 PAM: potentiates acetylcholine response at human M5 receptor. P08912. CHO-K1 hM5, Fluo-8 calcium, ACh EC20 PAM; 0% = ACh EC20, 100% = ACh EC100. activation, % at 3 µM. hit rate 0.3% among 360,000;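 active means activation above the run cutoff, the mean activation of all test compounds plus 3 SD, cut at about 18% in these data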
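Assay system: CHO-K1 hM5 cells. Also added: acetylcholine at EC20 concentration, added after compound. Dosing: 3 µM, single dose. Times: compound preincubation 140 s before EC20 acetylcholine addition. Signal: Fluo-8 calcium fluorescence. Measure: % activation relative to EC20 and EC100 ACh responses. Repeats: singlicate, one well per test compound.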
CHRM4 antagonist: CHRM4 antagonism in calcium assay; CHO-hM4 cells, ACh EC80, Fluo-8 calcium fluorescence; AID 624125; inhibition, % at 3 µM; hit rate 0.73% among 360,000;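 active means inhibition above its plate's cutoff, the mean inhibition of sample wells plus 3 SD, cut at about 27% in these data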
CHRM5 antagonist: blocks acetylcholine activation of human M5 receptor; P08912; CHO-hM5 cells, Fluo-8 calcium fluorescence, ACh EC80; inhibition, % at 3 µM; hit rate 0.59% among 360,000; AID 624040;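 active means inhibition above a per-plate cutoff, the mean of that plate's test compounds plus 3 SD, cut at about 27% in these data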
CHRM5 agonist: CHRM5 agonism in calcium assay | P08912 | CHO-K1 hM5 cells, Fluo-8 calcium fluorescence; 0% DMSO wells, 100% maximal acetylcholine response | activation, % at 3 µM | hit rate 0.19% among 360,000 | AID 624037;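 active means activation above the run's mean over test compounds plus 3 SD, cut at about 23% in these data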;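 further: signal is peak over basal fluorescence ratio across the kinetic read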
Hits are given with their value; . = inactive.

SMILES	CHRM4 agonist	M4 PAM	CHRM5 PAM	CHRM4 antagonist	CHRM5 antagonist	CHRM5 agonist
CC1(C(=O)NS(=O)(=O)c2ccc(C#N)cc2)CCN1C(=O)C1(c2ccccc2)CCCC1 (centres undefined)	.	17.5	.	.	.	.
Cc1ccc(NC(=O)CCNC(=O)c2ccco2)cc1F	.	.	.	.	.	.
COc1ccccc1C1=NN(C(=O)c2ccccc2)C(c2ccc(Br)cc2)C1 (centres undefined)	.	.	.	.	.	.
Cc1ccccc1C(=O)NNC(=S)NC(=O)c1ccccc1	41.0	.	.	.	.	.
CCOc1ccc(S(=O)(=O)Nc2nc3ccccc3nc2-n2ccc(=NC(=O)c3ccccc3C)cc2)cc1	.	.	.	.	39.9	30.1
O=C(OCC(O)C(O)C(O)C(SCc1ccccc1)SCc1ccccc1)c1ccccc1 (centres undefined)	.	.	.	.	.	.
COc1ccccc1C(CNC(=O)c1cccc(S(=O)(=O)Nc2ccc(C)cc2)c1)N(C)C (centres undefined)	.	.	.	32.4	98.5	.
CCC(C)(C)NC(=O)C(c1ccccn1)N(C(=O)c1csnn1)C1CCCCC1 (centres undefined)	.	.	23	.	.	.
CCc1cc(CNC(=O)C2CCC(=O)N(CCc3ccc(OC)cc3)C2)on1 (centres undefined)	.	.	.	.	28	.
CC(=O)c1cccc(NC(=O)c2ccc(Br)o2)c1	.	.	.	28.9	.	.
CCN(CC)CCCNC(=O)C1c2ccccc2Oc2ccccc21	.	.	.	.	27.6	.
CCOC(=O)N1CCN(C(=O)c2cc(OC)cc(OC)c2)CC1	.	.	.	.	.	.
COc1cccc(C(C#N)NCCCNC(C#N)c2cccc(OC)c2OC)c1OC (centres undefined)	.	.	.	.	.	.
O=C1c2cccc3c([N+](=O)[O-])ccc(c23)C(=O)N1c1ccc(Cl)cn1	.	.	.	32	.	.
Cc1ccc(C(=O)N2CCNC(=O)C2CC(=O)Nc2ccccc2)cc1 (centres undefined)	.	.	.	.	.	.
Cc1ccc(C(C)C)c(OCCN)c1	.	.	.	.	.	.
CC(C)(C)NC(=O)CN(Cc1ccc2c(c1)OCO2)C(=O)CNS(=O)(=O)c1ccc(F)cc1	.	44.7	26.9	.	.	.
CC1CCCC(C)N1C(=O)CN1C(=O)C(C)(C)Oc2ccc(C(=O)NC3CCCC3)cc21 (centres undefined)	.	.	.	26	.	.
Cc1ccc(Nc2nc(N)c3ccccc3n2)cc1C	.	.	.	.	.	.
O=C(/C=C/c1cccc(F)c1)Nc1ccc(S(=O)(=O)N2CCOCC2)cc1	.	.	18.8	.	.	.
Cc1cccc(C(=O)O/N=C(\N)c2cccc([N+](=O)[O-])c2)c1	.	.	.	.	.	.
CCSc1nc(-c2ccco2)ccc1C#N	.	.	46	.	.	.
CC(O)Cc1cn([C@@H](CCCCN)C(=O)N2CCNCC2)nn1 (some centres undefined)	.	.	.	.	.	.
O=C(Cn1c(=O)sc2ccccc21)Nc1ccc(O)cc1	.	24.1	.	.	.	.
Nc1c(C(=O)C2CC2)sc2nc(-c3ccccc3)cc(C(F)(F)F)c12	.	.	20	.	.	.
SMILES	CHRM4 agonist	M4 PAM	CHRM5 PAM	CHRM4 antagonist	CHRM5 antagonist	CHRM5 agonist
CCOc1ccc(S(=O)(=O)NCCc2cn3ccccc3n2)cc1	.	16	.	.	.	.
CCOC(=O)N1CCN(C(=O)COC(=O)c2ccc(Cl)nc2)CC1	.	.	.	.	.	.
O=[N+]([O-])c1cccc(/C=N/n2cnnc2)c1	.	20.5	.	.	.	.
CCCCN(Cc1ccco1)S(=O)(=O)c1csc(C(N)=O)c1	.	.	.	.	.	.
COc1ccc(/C=C/c2ccc3ccccc3[n+]2C)cc1OC	.	.	.	.	.	.
Cc1nc2nc(C)c(C)nc2nc1C	.	.	.	.	.	.
O=C1NC(=S)N/C1=C/c1cccc2ccccc12	.	.	.	.	.	.
O=C(CSCc1ccc(F)cc1)N1CCN(c2ccc(F)cc2)CC1	.	.	.	.	.	.
CC(Oc1ccc(C(C)(C)C)cc1)c1ccnc2nc(/N=C/N(C)C)nn12 (centres undefined)	.	.	.	44.0	.	.
O=[N+]([O-])c1cc([N+](=O)[O-])c(Oc2cccc3ccccc23)cc1NN1CCCCC1	.	30	.	.	.	.
CCOC(=O)c1cnc2c(Cl)cccc2c1NCCN(C)C	.	.	45.1	.	.	.
COc1ccc(C(CNC(=O)c2cccc(S(=O)(=O)N3CCc4ccccc43)c2)N(C)C)cc1 (centres undefined)	.	.	.	.	.	.
CCOC(=O)c1ccc2c(c1)nc(-c1ccc(F)cc1)c1nccn12	.	.	.	.	.	.
Cc1cccc(C)c1NC(=O)COC(=O)CCc1c[nH]c2ccccc12	.	.	.	.	.	.
CCCCNC(=O)c1nc(C2CCN(S(=O)(=O)c3ccc(S(C)(=O)=O)cc3)CC2)oc1-c1ccccc1	.	.	.	.	29.9	.
O=C(NC(c1ccccc1)C(Cl)Cl)c1ccccc1 (centres undefined)	.	.	.	.	.	.
Cc1sc2nc(C3CC3)nc(N3CCN(C(=O)c4ccccc4F)CC3)c2c1C	.	.	.	.	.	.
CCc1nc2ccc(C(=O)NCCCn3ccnc3)cn2c1N(C)CCCc1ccccc1	.	.	.	27.2	.	.
O=C(NCc1ccc2c(c1)OCO2)C(=O)NCC1OCCCN1S(=O)(=O)c1ccc(F)cc1 (centres undefined)	.	.	.	.	.	.
O=C(Cn1cnc2c(nnn2Cc2ccccc2)c1=O)c1ccccc1	.	18.1	.	.	.	.
Cc1cccc(-n2c(O)c(C=NC3CCS(=O)(=O)C3)c3ccccc3c2=O)c1C (centres undefined)	.	.	.	.	.	.
O=C(/C=C/c1ccco1)N(Cc1cccc(Cl)c1)C1CCS(=O)(=O)C1 (centres undefined)	.	.	.	.	27	.
CCN(CC)C(=O)COc1cccc2ccccc12	.	29	.	.	.	.
CCn1cc(C(=O)N[C@H](C(=O)O)C(C)C)c(=O)c2cc3c(cc21)OCO3	.	.	.	.	.	.
Cc1cc([N+](=O)[O-])ccc1NC(=O)CSc1nnc(C)n1C	.	.	.	.	.	.
